Test results as given in ChEMBL document CHEMBL2010771, “Studies toward novel peptidomimetic inhibitors of thioredoxin-thioredoxin reductase system” (J Med Chem, 2012).
Calls of active or inactive are those of the source. The rule behind the calls is not given here.

Tests used:
[1] = Chemical stability of the compound in 0.01 M PBS buffer at pH 7.4 after 5 hrs by RP-HPLC analysis; type: physicochemical; conditions: read-out: Stability
Procedure, shortened: (§1)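 Stock in DMSO (5 mg/mL) diluted about 100-fold into 0.01 M PBS pH 7.4 prewarmed to 37 °C, then held at 37 °C for up to 7 days. At each time point, 100 μL aliquots were mixed with 200 μL ethanol, chilled at 4 °C for 15 min, centrifuged and stored at −20 °C. Samples were quantified by RP-HPLC (C18, acetonitrile/water, 230 nm) against standard curves of at least five dilutions. Triplicates, n = 3.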

T-24 = test: Cytotoxicity against human T24 cells after 72 hrs by crystal violet staining; type: functional; conditions: T-24, 72 h, read-out: LD50 (the source's name)
CT26 = test: Cytotoxicity against wild type mouse CT26 cells after 72 hrs by crystal violet staining; type: functional; conditions: CT26, 72 h, read-out: LD50 (the source's name)
[2] = Cytotoxicity against mouse MEF cells; type: cell-based; conditions: read-out: LD50 (the source's name)
Procedure, shortened: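 Fibroblasts came from BALB/c embryos at E13.5 by 0.2% trypsin digestion at 37 °C for 10 min and were cultured in DMEM. Viability is % of solvent controls with DMSO ≤1%; n ≥ 3.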

Mus musculus [3] = test: Toxicity in mouse EMT6 cells allografted BALB/c mouse assessed as mortality at 40 to 80 mg/kg, ip qd for 7 days; type: organism-based; design: dose 40-80 mg/kg, route intraperitoneal; conditions: in vivo, 168 h
Procedure, shortened: (§2)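 BALB/c mice, 8−12 weeks old, inoculated sc with 3.5 × 10^5 EMT6 cells into the depilated right thigh. Intraperitoneal dosing in DMSO began on day 7, when tumors reached a longer diameter of 5−7 mm, and was given daily. Controls received ip DMSO. Tumor volume was followed by calipers as longer × shorter²/2. Survival and body weight were monitored.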

[4] = molecular target: Thioredoxin reductase (Homo sapiens) (UniProt Q16881+Q9NNW7+Q86VQ6); conditions: 2.5 to 20 uM
Raji [5] = test: Induction of Trx protein expression in human Raji cells at 10 to 20 uM after 4 to 8 hrs by Western blot analysis; type: functional, cell-based
Procedure, shortened: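 Raji cells exposed to compound for 4 and 8 h, washed and lysed in 0.1% NP40 with protease inhibitors. Equal protein (BCA) run on 15% SDS-PAGE and blotted to nitrocellulose, blocked in TBST with 5% BSA. Probed overnight with rabbit anti-thioredoxin and mouse anti-tubulin, then HRP secondaries for 45 min. ECL luminol/coumaric acid detection.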

EMT6 [6] = test: Antitumor activity against mouse EMT6 cells allografted in BALB/c mouse assessed as reduction in tumor growth at 80 mg/kg, ip qd for 7 days; type: functional, organism-based; design: dose 80 mg/kg
Procedure, shortened: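 BALB/c mice (8−12 wk) inoculated s.c. with 3.5 × 10^5 EMT6 cells into the depilated right thigh. Controls received DMSO ip. Tumor volume measured by calipers as (longer diameter) × (shorter diameter)²/2. Survival also recorded.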

[7] = molecular target: T1, Thioredoxin (Homo sapiens) (UniProt P10599); test: Inhibition of thioredoxin in human HeLa cells cotransfected with p-NFkB-luc assessed as inhibition of TNF/IFN-gamma-induced activation of NF-kB after 6 hrs by luciferase reporter assay; type: cell-based
T1 sequence (whole entry): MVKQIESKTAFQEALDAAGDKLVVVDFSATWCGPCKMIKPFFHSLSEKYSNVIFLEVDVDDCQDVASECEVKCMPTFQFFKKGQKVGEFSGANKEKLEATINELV
Procedure, shortened: (§3)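 HeLa cells nucleofected with 2 μg NF-κB- or AP-1-luciferase plasmid plus CMV-Renilla, then cultured 48 h. NF-κB: TNF (10 ng/mL) + IFN-γ (100 U) together with compound for 6 h. AP-1: 4 h in medium without FBS or antibiotics, then ionomycin (1 μM) together with compound for 6 h. Dual-luciferase read-out, firefly normalized to Renilla. Triplicates, n ≥ 3, Student's t test.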

Mus musculus [8] = test: Toxicity in mouse EMT6 cells allografted BALB/c mouse assessed as change in body weight at 40 to 80 mg/kg, ip qd for 7 days; type: organism-based; design: dose 40-80 mg/kg, route intraperitoneal; conditions: in vivo, 168 h; procedure, shortened: as §2
[9] = molecular target: T1, Thioredoxin (Homo sapiens); test: Inhibition of human recombinant Trx-1 expressed in Escherichia coli after 30 to 90 mins preincubation by insulin reduction assay in presence of thioredoxin reductase
Procedure, shortened: (§4)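 Human recombinant His-tagged Trx purified by Ni affinity and gel filtration, then dialyzed free of DTT. Trx was prereduced with TrxR and NADPH for 20 min, then preincubated with compound (2.5−20 μM) for 0−90 min at 37 °C. Reaction ran 30 min at 37 °C in Tris-HCl/EDTA pH 7.6. DTNB stop, A412. Triplicates, SD.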

[10] = molecular target: T1, Thioredoxin (Homo sapiens); test: Inhibition of thioredoxin in human HeLa cells assessed as decrease of H2O2 scavenging activity by measuring CM-H2DCFDA fluorescence at 10 uM after 4 hrs by flow cytometeric analysis; type: cell-based
Procedure, shortened: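 HeLa cells treated 4 h with 10 or 20 μM compound, then trypsinized and resuspended in PBS. H2O2 added to 1 mM final for 10 min, then 1 μL of 5 mM CM-H2DCFDA for 15 min at 37 °C. Cells washed twice and 10^4 cells analyzed by flow cytometry. Triplicates, n = 3, Student's t test.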

[11] = molecular target: T1, Thioredoxin (Homo sapiens); test: Binding affinity to human recombinant Trx-1 expressed in Escherichia coli by mass spectrometry analysis
[12] = molecular target: T1, Thioredoxin (Homo sapiens); test: Inhibition of thioredoxin in human HeLa cells cotransfected with p-AP1-luc assessed as inhibition of ionomycin-induced AP-1 promoter activity after 6 hrs by luciferase reporter assay; type: cell-based; procedure, shortened: as §3
[13] = Chemical stability of the compound in 0.01 M PBS buffer at pH 7.4 after 7 days by RP-HPLC analysis; type: physicochemical; conditions: pH 7.4, 168 h; procedure, shortened: as §1
Raji [14] = test: Cytotoxicity against human Raji cells after 72 hrs by MTT assay; type: functional; conditions: read-out: LD50 (the source's name)
Procedure, shortened: (§5)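 Suspension cells were grown in RPMI-1640 with 10% heat-inactivated FBS and exposed to compound for 72 h with DMSO ≤1%. MTT (5 mg/mL solution) was added for 4 h, then plates were centrifuged, cells lysed in DMSO and read at A570. Viability is % of solvent controls, background-corrected; n ≥ 3.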

Raji [15] = test: Induction of Trx mRNA expression in human Raji cells at 5 to 10 uM after 4 to 24 hrs by RT-PCR analysis; type: functional, cell-based
[16] = Inhibition of human recombinant Trx1/TrxR assessed as reduction in number of free thiols from reduced insulin after 30 mins by insulin reduction assay
Procedure, shortened: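 At least seven compound concentrations. Incubated 30 min at 37 °C, stopped with 8 mM DTNB in 8 M guanidine HCl, A412. IC50 from four-parameter logistic fit. Triplicates, mean ± SD, n ≥ 3.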

[17] = Cytotoxicity against mouse PancO2 cells after 72 hrs by crystal violet staining; type: functional; conditions: read-out: LD50 (the source's name)
Raji [18] = test: Inhibition of Trx1/TrxR in human Raji cells after 4 hrs by insulin reduction assay; type: cell-based
Procedure, shortened: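 Raji cells incubated with compound for 4 h, washed three times with PBS and lysed in 0.1% NP40 with protease inhibitors. Protein measured by BCA. Trx activity determined in 10 μg of total protein by kit insulin reduction with TrxR/NADPH for 20 min at 37 °C, then DTNB/guanidine stop and A412. Triplicates, n = 3, SD.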

Ramos = test: Cytotoxicity against human Ramos cells after 72 hrs by MTT assay; type: functional; conditions: read-out: LD50 (the source's name); procedure, shortened: as §5
[19] = Cytotoxicity against mouse B78 cells after 72 hrs by crystal violet staining; type: functional; conditions: B78, 72 h, read-out: LD50 (the source's name)
[20] = Cytotoxicity against mouse bone marrow cells after 72 hrs by XTT assay; type: cell-based, Bone marrow cell; conditions: read-out: LD50
Procedure, shortened: (§6)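 hPBMC were isolated from healthy donors on Histopaque 1077 and kept in RPMI. Bone marrow came from female BALB/c mice and was cultured in Iscove's medium with 10% FBS and 100 U IL-3. After compound exposure, cells got XTT at 0.3 mg/mL for 4 h, read at A490 against 690 nm. Viability is % of DMSO controls; n ≥ 3.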

[21] = Solubility of the compound in biological media; type: ADME
[22] = molecular target: T1, Thioredoxin (Homo sapiens); test: Inhibition of human recombinant Trx-1 expressed in Escherichia coli at 2.5 to 20 uM by insulin reduction assay in presence of thioredoxin reductase; conditions: TDE = time-dependent effect; procedure, shortened: as §4
K562 = test: Cytotoxicity against human K562 cells after 72 hrs by MTT assay; type: functional; conditions: K562, 72 h, read-out: LD50 (the source's name); procedure, shortened: as §5
[23] = Chemical stability of the compound in 0.01 M PBS buffer at pH 7.4 after 4 days by RP-HPLC analysis; type: physicochemical; conditions: pH 7.4, 96 h; procedure, shortened: as §1
EMT6 [24] = test: Antitumor activity against mouse EMT6 cells allografted in BALB/c mouse assessed as prolongation of host survival time at 80 mg/kg, ip qd for 7 days; type: functional, organism-based; design: dose 80 mg/kg; procedure, shortened: as §2
EMT6 [25] = test: Cytotoxicity against mouse EMT6 cells after 72 hrs by crystal violet staining; type: functional; conditions: EMT6, 72 h, read-out: LD50 (the source's name)
[26] = Cytotoxicity against human PBMC cells after 72 hrs by XTT assay; type: cell-based; conditions: read-out: LD50; procedure, shortened: as §6

C=C(COC(=O)c1c(C(F)(F)F)cccc1C(F)(F)F)C(=O)N[C@@H](CC(C)C)C(=O)NCC(=O)OCC
remaining at 5 h [1]: 20% | CC50 (T-24): 5.6 µM | CC50 (CT26): 3.3 µM | CC50 [2]: 2.9 µM | Activity (Mus musculus [3]): Non-toxic | inhibition [4]: tde | Activity (Raji [5]): Active | growth inhibition (GI) (EMT6 [6]): Active | inhibition [7]: Active | Activity (Mus musculus [8]): Non-toxic | inhibition [9]: Dose-dependent effect | inhibition [10]: Active | Activity [11]: Active | inhibition [12]: Active | Stability [13]: Unstable | CC50 (Raji [14]): 3.7 µM | Activity (Raji [15]): Active | IC50 [16]: 3.3 µM | CC50 [17]: 3.8 µM | inhibition (Raji [18]): Active | CC50 (Ramos): 3.7 µM | CC50 [19]: 4.3 µM | CC50 at 72 h [20]: > 12.5 µM | solubility [21]: soluble | inhibition [22]: tde | CC50 (K562): 4 µM | Stability [23]: Stable | Survival (EMT6 [24]): Active | CC50 (EMT6 [25]): 5.2 µM | CC50 at 72 h [26]: > 25 µM
